Screening results: PubChem BioAssay, several laboratories
Runt-CBFb FRET: inhibitors of RUNX1 Runt–CBFb binding, primary screen, biochemical, FRET, Cerulean-Runt, Venus-CBFb, uHTS. Cerulean-Runt/Venus-CBFb FRET ratio 530/480, 1 h. inhibition, % at 20 µM. actives 0.46% (n = 220,000);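 active means inhibition over about 50% at 20 µM in the single-dose screen, limit read from the data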;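 further: 0% = DMSO wells and 100% = excess unlabeled CBFb competitor control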
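Reagent – Venus-CBFb binding partner, 100 nM · Assay system – Cerulean-tagged RUNX1 Runt domain (FRET donor) fusion protein · Input – 100 nM per protein · Incubation – two 1 h room-temperature incubations shielded from light · Measured by – FRET fluorescence · Medium – Tris buffer pH 7.5 with salts and BSA · Benchmarks – unlabeled CBFb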
MEX-5 binding: MEX-5 zinc finger RNA-binding disruptors – biochemical, C. elegans, fluorescence polarization, MLPCN library, primary screen. Zinc finger protein mex-5 (Caenorhabditis elegans), Q9XUB2. activity score (negative = inhibition of binding), % at 10 µM. MEX-5/FITC-TCR2 RNA binding; hits give low values. actives 0.38% (n = 300,000). AID 1832, 2009;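 active means inhibition past about -25% in most replicates, and total fluorescence under double the plate's negative control median, limit read from the data; inconclusive means replicates evenly split on the limit, or fluorescence at least double controls; inactive means too little inhibition in most replicates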;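 further: 0% = DMSO and -100% = 5 µM competing unlabeled TCR2 RNA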
Target sequence (Q9XUB2 whole entry, looked up): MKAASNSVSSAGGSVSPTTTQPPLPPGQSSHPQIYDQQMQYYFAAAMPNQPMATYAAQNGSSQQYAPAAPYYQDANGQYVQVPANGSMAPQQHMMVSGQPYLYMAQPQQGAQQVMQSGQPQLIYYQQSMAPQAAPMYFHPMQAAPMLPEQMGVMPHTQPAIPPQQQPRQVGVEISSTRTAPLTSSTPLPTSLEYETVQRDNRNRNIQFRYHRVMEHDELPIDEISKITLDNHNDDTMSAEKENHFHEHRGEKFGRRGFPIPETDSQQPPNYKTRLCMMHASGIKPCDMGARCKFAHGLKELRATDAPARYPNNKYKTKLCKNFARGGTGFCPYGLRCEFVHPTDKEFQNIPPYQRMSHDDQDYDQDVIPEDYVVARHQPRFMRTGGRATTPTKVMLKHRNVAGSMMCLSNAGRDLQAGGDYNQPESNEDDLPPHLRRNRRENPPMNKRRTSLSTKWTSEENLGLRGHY
PKD1 kinase inh: inhibitors of human PKD1 kinase, biochemical, fluorescence polarization | actives 0.056% (n = 200,000) | PKD1 kinase fluorescence polarization assay | Serine/threonine-protein kinase D1 (Homo sapiens), Q15139 | inhibition, % (no concentration beside the values)
Runt-SMMHC FRET: inhibitors of RUNX1 Runt–CBFb-SMMHC binding, primary screen, biochemical, FRET, Cerulean-Runt, Venus-CBFb-SMMHC, uHTS; Runt-related transcription factor 1 (Homo sapiens) + Core-binding factor subunit beta …; AID 1434, 2008; inhibition, % at 20 µM; actives 0.74% (n = 220,000); Cerulean-Runt/Venus-CBFb-SMMHC FRET ratio 530/480, 1 h;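 active means mean inhibition across duplicate retests at 20 µM reaching about 50%, limit read from the data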;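 further: 0% = DMSO wells and 100% = wells with excess untagged CBFb-SMMHC; inhibitors lower the FRET ratio by blocking Runt binding to CBFb-SMMHC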
EBV gp42 block: Epstein-Barr virus gp42 inhibitors, primary screen, biochemical, uHTS, fluorescence polarization; inhibition, % (tested at 21.74 µM); Fluorescence polarization binding assay, mP read-out; AID 1085, 2008; actives 0.42% (n = 220,000)
RanGTP-Impb inh: inhibitors of RanGTP-importin-beta interaction, primary screen, biochemical, FRET, CFP-Ran, YFP-importin-beta, homogeneous. Ran GTPase (GTP-bound) - importin-beta complex. inhibition, % (concentration not given with the values). actives 1.1% (n = 300,000). AID 2216, 2009. cell-free CFP-Ran/YFP-importin-beta FRET ratio;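 active means more than half of the replicate wells show a fall in the fluorescence ratio signal beyond about 16%, limit read from the data, passing the limit was not always enough; inconclusive means exactly half of the replicate wells pass the set limit; inactive means fewer than half of replicates pass the limit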;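 further: 0% = DMSO wells and 100% = Ran loaded with GDP instead of GTP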
Starred values were filed as active, the others as inactive; ? = inconclusive; / = no result given; + = active, no number. Hits are enriched below; roughly 2% of the tested compounds scored in any of these assays. Unless noted, no stated cut-off is given here; in the data, active means inhibition above about 50%; inactive means the rest.

SMILES	Runt-CBFb FRET	MEX-5 binding	PKD1 kinase inh	Runt-SMMHC FRET	EBV gp42 block	RanGTP-Impb inh
CC1(C)N([O-])c2cc([N+](=O)[O-])ccc2[N+]1=O	63*	/	/	85*	-16	/
CC1(C)Cc2c(c(-c3ccccc3Cl)[nH]c(=O)c2C#N)CO1	1	0	-4	2	-6	?
CN(C)c1cccc(C(=O)Nc2nnc(Cc3ccccc3)s2)c1	/	-3	/	/	/	9
CCN(/N=C/c1ccc(Cl)cc1)c1cc(=O)n(C)c(=O)[nH]1	4	-1	-11	8	-3	4
COc1ccccc1NC(=O)/C(C#N)=C/c1cccn1C	/	0	/	/	/	0
CCCCCCc1cc2cc(S(=O)(=O)c3ccc(F)c(Cl)c3)c(=O)oc2cc1O	19	1	-2	63*	-8	130*
O=C(NCCCn1ccnc1)c1ccc2c(c1)OCCO2	-1	-1	6	1	90*	5
Cc1ccccc1-c1noc(C(C)NC(=O)c2ccco2)n1 (stereo not drawn)	/	-1	/	/	/	-1
Cc1ccc(NC2=Nc3ccccc3N3C2=Nc2c(c(C)nn2-c2ccccc2)C3c2ccc(O)c(O)c2)cc1 (stereo not drawn)	-156	/	-1	-178	78*	/
O=C(C1CCCN(Cc2ccc(Br)cc2)C1)N1CCCCC1 (stereo not drawn)	/	-1	/	/	/	-3
C=CCOc1ccccc1CN1CCCN(C)CC1	/	-1	/	/	/	2
O=C1/C(=C/c2ccc(O)c(O)c2)Oc2cc(O)ccc21	-81	/	/	55*	-72	/
CCCCc1ccc(/C=C2\C(=O)ON=C2c2ccccc2)s1	-3	-33*	5	-3	-19	?
Cc1cc(C)cc(NC(=O)/C(C#N)=C/c2cn(CC(=O)NCc3ccco3)c3ccccc23)c1	-43	-3	2	-58	-29	82*
N#CC1=C(N)Oc2cc(O)c(Cl)cc2C1c1cccnc1 (stereo not drawn)	/	-1	/	/	/	52*
COc1ccc(N(Cc2cc(=O)[nH]c3ccccc23)C(C)=O)cc1	/	0	/	/	/	-3
CCC(=O)N1CCc2cc(S(=O)(=O)NCCC(=O)NC3CCCCCC3)ccc21	/	-2	/	/	/	1
COc1ccc(NC(=O)C(c2ccccc2)N2CCN(c3ccccn3)CC2)cc1Cl (stereo not drawn)	0	17	10	1	-8	1
CC(=O)Oc1cc2cccc(OC(C)=O)c(=O)c2c(OC(C)=O)c1OC(C)=O	20	-61*	20	-2	-12	11
COc1ccc2c(C#N)c3ccccn3c2c1	20	1	0	92*	30	0
Cc1ccc(CNC(=O)C2CCC(CNc3nc(=S)[nH]c4ccccc34)CC2)cc1 (stereo not drawn)	-4	-1	1	-3	-1	27*
CCn1nc(NC(=O)c2ccccc2)c2cc3cccc(C)c3nc21	62*	-4	/	86*	2	69*
CCC(=O)N1CCc2cc(S(=O)(=O)CCC(=O)NCc3ccccc3OC)ccc21	/	4	/	/	/	0
COc1ccc(N2CC(C(=O)Nc3nnc(SCC(=O)N4CCOCC4)s3)CC2=O)cc1 (stereo not drawn)	/	-1	/	/	/	-2
CCCCOc1[nH]c2nc(-c3ccco3)n(Cc3ccco3)c(=N)c2c1C#N	-150	-1	-12	43	55*	-36
SMILES	Runt-CBFb FRET	MEX-5 binding	PKD1 kinase inh	Runt-SMMHC FRET	EBV gp42 block	RanGTP-Impb inh
O=S(=O)(NC1CCCCC1N1CCC(O)CC1)c1ccccc1 (stereo not drawn)	/	-2	/	/	/	56*
Cc1c(O)ccc2c(CC(=O)N[C@@H](Cc3ccc(O)cc3)C(=O)O)cc(=O)oc12	/	2	/	/	/	52*
O=C1/C(=C/c2cccc([N+](=O)[O-])c2)Oc2cc(O)ccc21	/	3	/	/	/	?
COc1ccc(N2CCN(c3ccc(S(=O)(=O)N(C(C)C)C(C)C)cn3)CC2)cc1	/	-2	/	/	/	-2
CCn1cnc2scc(-c3ccccc3)c2c1=O	-2	2	6	-7	-10	6
COc1cc2oc3ccc(C#Cc4ccccn4)cc3c(=O)c2cc1OC	/	-4	/	/	/	-2
CN1CCN(c2cc(=O)n(C3CCCCC3)c(=O)[nH]2)CC1	1	-1	3	3	2	10
Cc1cc(C)nc(N(C#N)Cc2cccc(Cl)c2)n1	0	0	-1	-1	-8	51*
Nc1[nH]c(=O)nc(Nc2ccccc2)c1N=O	/	-1	/	/	/	38*
CC(Nc1ncnc2sccc12)c1ccccc1 (stereo not drawn)	/	-2	/	/	/	28*
Cc1ccc(S(=O)(=O)c2c(N)n(CCC(C)C)c3nc4ccccc4nc23)cc1	2	-3	1	5	6	1
NC(=O)c1cccc2c3c([nH]c12)CCCC3	1	-5	10	4	-8	85*
CCOc1cc(/C=C2/NC(=O)N(CC(=O)OC)C2=O)ccc1OC	-1	1	0	2	-2	-2
C/C(=N/NC(=O)c1ccccc1)c1ccc(NC(=O)C(F)(F)F)cc1	0	-1	-3	-1	-1	31*
CC1(C)CC(=O)C2=C(C1)OC(N)=C(C#N)C2c1ccccc1[N+](=O)[O-] (stereo not drawn)	86*	-80*	5	91*	15	61*
N#CC1(NC(=O)COC(=O)c2cc([N+](=O)[O-])ccc2N2CCOCC2)CCCCC1	/	-1	/	/	/	-6
Cn1c(Cl)c(/C=N/OC(=O)C(C)(C)C)c2ccccc21	-3	1	2	2	9	4
C/C(=N\NC(=O)c1cc(-c2ccc(C)s2)[nH]n1)c1ccncc1	/	-1	/	/	/	3
COc1ccccc1/C=N/Nc1cc(C)nc2ccc(C)cc12	/	4	/	/	/	1
CC(=O)N(c1ccc2oc(=O)sc2c1)S(=O)(=O)c1ccc(C(=O)O)cc1	/	-6	/	/	/	1
CCOC(=O)C1=C(C)NC(=O)NC1c1ccc(N(C)C)cc1 (stereo not drawn)	1	0	-4	3	-4	0
O=C1CSC(=S)N1/N=C/c1cc(Br)c(O)c(Br)c1	/	-33*	/	/	/	-18
